Molecules are shown by their SMILES.

Consider three compounds from ChEMBL document CHEMBL1134357, “Heterobifunctional ligands: practical chemoenzymatic synthesis of a cell adhesive glycopeptide that interacts with both selectins and integrins” (J Med Chem, 2001).

Data set [1] has as its target T1, L-selectin (Homo sapiens) (UniProt P14151).
T1 sequence (whole entry): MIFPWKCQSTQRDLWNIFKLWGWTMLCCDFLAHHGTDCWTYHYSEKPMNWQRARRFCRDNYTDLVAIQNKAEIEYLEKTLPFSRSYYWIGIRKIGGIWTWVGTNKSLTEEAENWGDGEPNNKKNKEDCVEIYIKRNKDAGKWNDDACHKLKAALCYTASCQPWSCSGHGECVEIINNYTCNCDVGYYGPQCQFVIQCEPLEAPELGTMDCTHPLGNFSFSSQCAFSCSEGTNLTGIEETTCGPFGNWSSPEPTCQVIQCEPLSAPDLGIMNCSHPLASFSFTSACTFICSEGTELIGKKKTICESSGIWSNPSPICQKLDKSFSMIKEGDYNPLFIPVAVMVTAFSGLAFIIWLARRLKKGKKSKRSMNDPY
Put plainly: Binding affinity of compound against selectin L was determined. An outline of the steps: (§1)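 SPR (IAsys): recombinant soluble human E-, P- or L-selectin is coupled to a BS3-activated aminosilane cuvette and the surface blocked with BSA. Binding is run in 10 mM PBS, 1 mM CaCl2, pH 7.2, at 25 °C. Ligand solution (0.01 mL into 0.2 mL total) is monitored for 20 min, and kinetic and equilibrium constants are derived from the binding curves.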

In data set [2] the target is T2, E-selectin (Homo sapiens) (UniProt P16581).
T2 sequence (whole entry): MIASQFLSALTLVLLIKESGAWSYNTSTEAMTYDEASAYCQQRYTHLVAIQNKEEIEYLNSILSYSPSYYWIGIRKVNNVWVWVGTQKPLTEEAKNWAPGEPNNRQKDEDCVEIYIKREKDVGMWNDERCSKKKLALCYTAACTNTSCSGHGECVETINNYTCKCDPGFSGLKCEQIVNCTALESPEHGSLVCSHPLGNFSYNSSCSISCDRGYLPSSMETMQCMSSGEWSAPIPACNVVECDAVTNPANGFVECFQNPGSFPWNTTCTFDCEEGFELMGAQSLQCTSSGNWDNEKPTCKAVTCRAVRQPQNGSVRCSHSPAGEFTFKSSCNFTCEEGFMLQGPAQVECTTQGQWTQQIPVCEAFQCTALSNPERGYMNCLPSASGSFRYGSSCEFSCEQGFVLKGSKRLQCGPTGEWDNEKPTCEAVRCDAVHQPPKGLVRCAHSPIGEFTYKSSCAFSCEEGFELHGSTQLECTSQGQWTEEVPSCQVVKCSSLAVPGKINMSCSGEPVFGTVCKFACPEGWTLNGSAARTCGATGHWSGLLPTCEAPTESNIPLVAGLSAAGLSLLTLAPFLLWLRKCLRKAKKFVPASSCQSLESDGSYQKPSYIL
Put plainly: Binding affinity of compound against selectin E was determined. An outline of the steps:
as §1

Data set [3] can be described thus: Association constant of compound against selectin L was determined. The procedure, abridged:
as §1

Data set [4] can be described thus: Dissociation constant of compound against selectin E was determined. An outline of the steps:
as §1

Data set [5] is described as follows: Association constant of compound against selectin E was determined. An outline of the steps:
as §1

Data set [6] can be described thus: Association constant of compound against selectin P was determined. An outline of the steps:
as §1

Data set [7] concerns the target T3, P-selectin (Homo sapiens) (UniProt P16109).
T3 sequence (whole entry): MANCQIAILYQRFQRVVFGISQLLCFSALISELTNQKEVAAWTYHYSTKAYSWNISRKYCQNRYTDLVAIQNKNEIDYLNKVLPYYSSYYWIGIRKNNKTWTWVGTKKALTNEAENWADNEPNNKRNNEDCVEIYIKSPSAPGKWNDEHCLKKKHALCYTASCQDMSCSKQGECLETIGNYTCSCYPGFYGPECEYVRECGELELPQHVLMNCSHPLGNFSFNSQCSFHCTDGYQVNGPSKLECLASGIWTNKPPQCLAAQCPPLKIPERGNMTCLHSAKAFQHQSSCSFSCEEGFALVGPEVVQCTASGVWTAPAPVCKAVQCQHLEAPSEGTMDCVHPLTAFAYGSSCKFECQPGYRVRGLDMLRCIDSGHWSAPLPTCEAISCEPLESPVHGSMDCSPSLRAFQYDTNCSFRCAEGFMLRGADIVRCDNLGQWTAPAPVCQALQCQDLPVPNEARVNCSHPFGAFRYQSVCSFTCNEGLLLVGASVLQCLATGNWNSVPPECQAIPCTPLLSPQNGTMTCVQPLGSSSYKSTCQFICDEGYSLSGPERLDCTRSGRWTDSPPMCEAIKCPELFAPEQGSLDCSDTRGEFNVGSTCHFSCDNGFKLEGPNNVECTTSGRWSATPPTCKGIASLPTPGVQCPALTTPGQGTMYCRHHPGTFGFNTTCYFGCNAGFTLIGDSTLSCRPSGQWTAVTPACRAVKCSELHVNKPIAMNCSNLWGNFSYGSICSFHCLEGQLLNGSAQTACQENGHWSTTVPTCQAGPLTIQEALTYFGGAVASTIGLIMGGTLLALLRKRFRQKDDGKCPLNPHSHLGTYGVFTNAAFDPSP
Put plainly: Binding affinity of compound against selectin P was determined. The procedure, abridged:
as §1

Data set [8] is described as follows: Dissociation constant of compound against selectin P was determined. An outline of the steps:
as §1

Data set [9] in a line: Dissociation constant of compound against selectin L was determined. An outline of the steps:
as §1

Regarding `CC(=O)N[C@H]1[C@H]([C@H](O)[C@H](O)CO)O[C@@](O[C@H]2[C@@H](O)[C@@H](CO)O[C@@H](O[C@@H]([C@H](O[C@@H]3O[C@@H](C)[C@@H](O)[C@@H](O)[C@@H]3O)[C@H](C=O)NC(C)=O)[C@H](O)CO)[C@@H]2O)(C(=O)O)C[C@@H]1O` [SIALYL LEWIS X], the figures for the Ka in data set [1], in [2] and in [7] were 870 M⁻¹, 12000 M⁻¹ and 880000 M⁻¹, respectively. In addition, the K ass was found to be 312.7 M⁻¹ s⁻¹ in data set [3], 21.1 M⁻¹ s⁻¹ in data set [5] and 229.6 M⁻¹ s⁻¹ in data set [6]. In addition, the K diss in [4] came to 0.0017 s⁻¹; in data set [8] it was 0.00026 s⁻¹; in data set [9] it was 0.36 s⁻¹.

For the compound `N=C(N)NCCC[C@H](N)C(=O)NCC(=O)N[C@@H](CC(=O)O)C(=O)N[C@@H](CO)C(=O)O`, the Ka in data set [1] came out at 5400 M⁻¹; in data set [2] it was 6100 M⁻¹; in data set [7], 97000 M⁻¹. Moreover, the K diss stood at 0.00066 s⁻¹ in data set [4], 0.00092 s⁻¹ in data set [8] and 0.00077 s⁻¹ in data set [9].

Consider `NC(N)=NCCC[C@H](N)C(=O)NCC(=O)N[C@@H](CC(=O)O)C(=O)N[C@@H](CO)C(=O)O`, for which the K ass came out at 4.1 M⁻¹ s⁻¹ in data set [3], 4 M⁻¹ s⁻¹ in data set [5] and 89.1 M⁻¹ s⁻¹ in [6].
